Screening data deposited in PubChem BioAssay by several laboratories.
Shown are actives, neighbours in structure and some others; about 1.9% of the full set was active somewhere.
CaV13 ICDI inh – Primary screen for inhibitors of IQ motif and Ca2+-dependent inactivation inhibitor domain binding in CACNA1D, Förster resonance energy transfer in living cells, …. HEK cells, CFP/YFP FRET ICDI-IQ, plate reader, 10 min; percent FRET-ratio fall versus neutral wells. inhibition, % at 12.3 µM. 0.098% of 340,000 active. AID 743397;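 active = mean replicate inhibition of at least 30% and at least 1% of replicates passing that level; inconclusive = only one of the two criteria is met; inactive = neither criterion is met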
HDAC3 inh – blocks human histone deacetylase 3 | 0.15% of 320,000 active | recombinant HDAC3, fluorogenic peptide/trypsin coupled, fluorescence | inhibition, % at 8.3 µM | O15379 | AID 2718; in the data active = inhibition above about 26%, passing the limit was not always enough; inconclusive = no clear call, values can overlap the other calls
RanGTP-Impb inh – inhibitors of RanGTP-importin-beta interaction, primary screen, biochemical, FRET, CFP-Ran, YFP-importin-beta, homogeneous; cell-free CFP-Ran/YFP-importin-beta FRET ratio; inhibition, % (concentration not given with the values); 1.1% of 300,000 active; AID 2216;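 active = more than half of the replicate wells show a fall in the fluorescence ratio signal beyond about 16%, limit read from the data, passing the limit was not always enough; inconclusive = exactly half of the replicate wells pass the set limit; inactive = fewer than half of replicates pass the limit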
Runt-CBFb FRET – blocks binding of human RUNX1 Runt domain to CBFb. inhibition, % at 20 µM. Q01196+Q13951. 0.46% of 220,000 active. Cerulean-Runt/Venus-CBFb FRET ratio 530/480, 1 h. AID 1496;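 active = inhibition over about 50% at 20 µM in the single-dose screen, limit read from the data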
Target sequence (Q01196 whole entry, looked up, the tested form may be a part): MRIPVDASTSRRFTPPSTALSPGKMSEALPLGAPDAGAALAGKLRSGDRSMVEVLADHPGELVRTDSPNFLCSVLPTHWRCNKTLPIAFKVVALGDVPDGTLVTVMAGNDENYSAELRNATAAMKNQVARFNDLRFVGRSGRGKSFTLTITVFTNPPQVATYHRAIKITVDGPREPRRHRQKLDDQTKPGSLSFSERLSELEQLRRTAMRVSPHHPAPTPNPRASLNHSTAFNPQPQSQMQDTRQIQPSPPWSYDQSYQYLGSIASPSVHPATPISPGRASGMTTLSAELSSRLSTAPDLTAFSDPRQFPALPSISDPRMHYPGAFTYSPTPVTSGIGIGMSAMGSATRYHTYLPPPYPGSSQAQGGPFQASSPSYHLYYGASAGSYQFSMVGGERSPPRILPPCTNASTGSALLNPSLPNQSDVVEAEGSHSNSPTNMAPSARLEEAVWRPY
Target sequence (Q13951 whole entry, looked up, the tested form may be a part): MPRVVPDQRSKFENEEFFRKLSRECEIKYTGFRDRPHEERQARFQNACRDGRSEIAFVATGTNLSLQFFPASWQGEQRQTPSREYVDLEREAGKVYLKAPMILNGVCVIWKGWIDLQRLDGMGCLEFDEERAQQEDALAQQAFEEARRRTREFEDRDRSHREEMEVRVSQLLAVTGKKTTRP
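Doses: 20 µM compound in 1% DMSO | Material: Cerulean-labeled Runt domain protein | Amount: Each fluorescent fusion protein 100 nM | Schedule: Two 1 h room-temperature incubations shielded from light | Measured by: FRET fluorescence | Evaluation: Loss of energy transfer signal | Controls: Unlabeled CBFb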
LANA-H2B inh – blocks KSHV LANA binding to histone H2A/H2B | inhibition, % (no concentration beside the values) | AID 2629 | Q9QR71 | 0.6% of 320,000 active | cell-free LANA-H2A/H2B peptide, fluorescence polarization; in the data active = inhibition mostly above about 10%, no sharp cut-off; inactive = mostly below about 6.7%
Runt-SMMHC FRET – inhibitors of human RUNX1 Runt domain binding to CBFb-SMMHC. Cerulean-Runt/Venus-CBFb-SMMHC FRET ratio 530/480, 1 h. inhibition, % at 20 µM. 0.74% of 220,000 active. AID 1434;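 active = mean inhibition across duplicate retests at 20 µM reaching about 50%, limit read from the data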;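 note: inhibitors lower the FRET ratio by blocking Runt binding to CBFb-SMMHC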
Numbers stand for hits; - = inactive; ? = inconclusive; . = no result shown; + = active, no number.

SMILES | CaV13 ICDI inh | HDAC3 inh | RanGTP-Impb inh | Runt-CBFb FRET | LANA-H2B inh | Runt-SMMHC FRET
Cc1ccc(NCc2nnc(SCC(=O)c3ccc4c(c3)OCCO4)o2)c(C)c1 | - | 85 | - | - | - | -
O=C(CSc1nnc(CNC(=O)c2ccco2)o1)Nc1ccccc1 | - | . | - | - | - | -
COc1ccc(OC)c(-c2csc(NC(=O)C3CSC4(C)CCC(=O)N34)n2)c1 (stereo not given) | - | - | - | . | - | .
CCCS(=O)(=O)N1CCCC(C(=O)NCCCN(C)Cc2ccccc2)C1 (stereo not given) | . | - | - | - | - | -
COCCC(=O)N1CCC(Oc2ccc(C(=O)N3CCCC(CCCO)C3)cc2)CC1 (stereo not given) | - | - | - | . | 18 | .
Cn1c(CC(=O)NNC(=O)c2cccnc2)nc2ccccc21 | - | - | . | . | 19 | .
CCOC(=O)c1c(NC(=S)N2CCN(C)CC2)sc2c1CCN(C(=O)OCC)C2 | - | - | - | - | - | -
COc1cccc(C(=O)Nc2ccc(NC(C)=O)cc2)c1 | - | - | - | - | 41 | -
COc1ccccc1NC(=O)C(=O)N/N=C(\C)CC(=O)Nc1ccccn1 | - | - | - | - | 24 | -
COc1ccc2nc3c(cc2c1)c(NC(=O)CC(C)C)nn3CC(C)C | - | - | 74 | . | - | .
COc1cc(-n2nc(C)c3c2OC(N)=C(C#N)C3c2ccccc2)c(Cl)c(Br)c1O (stereo not given) | - | - | 65 | - | - | -
O=C(c1ccco1)[C@@H]1[C@@H]2C(=O)N(c3ccc(F)cc3)C(=O)[C@@H]2C2c3ccccc3C=CN21 (stereo not given in full) | - | - | 45 | - | - | -
CC(C(=O)O)N1C(=O)C2C3CC(C2C1=O)C1C(c2ccccc2)c2sc(=O)[nH]c2SC31 (stereo not given) | - | - | 74 | - | - | -
CC(C)(CNc1ccc([N+](=O)[O-])cc1C#N)N1CCOCC1 | - | - | - | - | - | -
O=C1Nc2ccccc2CCC1Sc1nnc(-c2ccc(Cl)cc2)s1 (stereo not given) | - | - | - | - | - | -
Cc1ccc(C2(C)NC(=O)N(CC(=O)NNC(=O)c3ccccc3F)C2=O)cc1 (stereo not given) | - | - | . | . | 21.5 | .
OC(c1ccccc1)(c1ccccc1)C1CCN(CCCOc2cccnc2)CC1 | - | . | . | . | . | .
Cc1ccc2c(CN3CC(C)CC(C)C3)cc(=O)oc2c1 (stereo not given) | - | - | - | . | - | .
N=c1c(C(=O)NCC2CCCO2)cc2c(=O)n3ccccc3nc2n1Cc1ccco1 (stereo not given) | - | - | 73 | . | - | .
O=C(Nc1nnc(S(=O)(=O)Nc2ccccc2)s1)c1ccccc1Cl | - | - | ? | . | - | .
O=C(O)CN1C(=O)C2C3CC(C2C1=O)C1C(c2ccc(Cl)cc2)c2sc(=O)[nH]c2SC31 (stereo not given) | - | - | 73 | - | - | -
COc1ccc(C2CC(c3cccs3)=NN2C(=O)CSc2nnnn2C)cc1OC (stereo not given) | - | - | - | - | - | -
NC1=NN=C(c2ccc3c(c2)OCCO3)CS1 | - | 49 | - | - | - | -
CCOC(=O)C1CCCN(c2nc3c(C)cccn3c(=O)c2/C=C(\C#N)C(=O)NCc2ccco2)C1 (stereo not given) | - | - | - | 120.6 | - | -
Cc1cc2ccccc2cc1CN1CCOCC1 | - | - | - | - | - | -
SMILES | CaV13 ICDI inh | HDAC3 inh | RanGTP-Impb inh | Runt-CBFb FRET | LANA-H2B inh | Runt-SMMHC FRET
Oc1c(C=NCc2ccccc2)sc2ccccc12 | - | - | ? | - | - | 64
CN(C)S(=O)(=O)N1CCN(c2ccc([N+](=O)[O-])c(N3CCOCC3)c2)CC1 | - | - | - | - | - | -
COc1cccc(C(=O)Nc2cccc(NC(=O)c3cccs3)c2)c1 | - | - | - | . | - | .
COc1ccc(C(=O)NN=C2CCCC2)cc1 | - | - | 28 | . | - | .
Cn1c(C(=O)N2CCN(C(=O)c3ccco3)CC2)cc2c(=O)n3ccccc3nc21 | - | - | - | - | - | -
CCn1cc(C2C(C(=O)Nc3cc(C)ccn3)=C(C)NC3=C2C(=O)CC(C)(C)C3)c(C)n1 (stereo not given) | - | - | - | - | - | 69.0
C/C(=N\Nc1nncc2ccccc12)c1ccc(O)cc1 | - | - | - | . | 12.2 | .
CCOC(=O)N(C)C[C@@H]1OCc2cnnn2CCCC(=O)N([C@H](C)CO)C[C@@H]1C | - | . | . | . | . | .
O=C(CCCCl)Oc1ccc2cc(-c3ccc4ccccc4n3)c(=O)oc2c1 | - | - | 102 | - | - | 86
CCO[C@H]1OC(C(=O)NCc2nc3ccccc3[nH]2)=C[C@@H](C2CCCCC2)[C@@H]1CCCO | - | - | - | - | 18.0 | -
CC1(NC(=O)N2CCCCC2)CCS(=O)(=O)C1 (stereo not given) | - | - | - | - | 19.1 | -
COc1ccc(NC(=S)NCCc2ccccc2)c(C)c1 | - | - | - | . | - | .
CCn1c(/C=C/c2cccc([N+](=O)[O-])c2)nc2ccccc2c1=O | - | - | - | - | - | -
COc1cccc(-c2cnc(C(O)c3ccc(SC)cc3)[nH]2)c1 (stereo not given) | - | . | . | . | . | .
Cc1ccc2cc3c(NC(=O)c4ccco4)nn(C)c3nc2c1 | - | - | 23 | - | - | -
COc1cc2ccccc2nn1 | - | - | 64.8 | - | - | 81.7
CCCCN1C(=O)Cc2c1nc(N)c1c(N)nc(N(CCC)CCC)c(C#N)c21 | - | - | - | 103.3 | - | -
Cc1cc(C)cc(NC(=O)N2CCCN(c3ncccc3[N+](=O)[O-])CC2)c1 | - | - | - | - | 14 | -
Cn1cnnc1Sc1nc2ccccc2nc1NS(=O)(=O)c1ccccc1 | - | - | - | - | - | -
CCCC(=O)Nc1nn(CCC)c2nc3ccccc3cc12 | - | - | - | - | 15.0 | -
O=C(CCN1C(=O)/C(=C\c2ccccc2)SC1=S)N1CCCCC1 | - | - | - | . | - | .
CCCCN(CCCC)c1nc2ccccc2nc1NS(=O)(=O)c1ccc(NC(C)=O)cc1 | - | - | - | - | - | 69.6
CCOC(=O)C1=C(C)C(c2ccccc2)NC(=S)N1 (stereo not given) | - | - | - | - | - | -
CCOC(=O)c1cc2c(=O)n3ccccc3nc2n(Cc2ccco2)c1=NC(=O)c1ccccc1OC | - | - | 62 | 89 | - | 86
CCn1c2ccccc2c2c3ncc4cccn4c3ccc21 | - | - | 68 | - | - | 88
SMILES | CaV13 ICDI inh | HDAC3 inh | RanGTP-Impb inh | Runt-CBFb FRET | LANA-H2B inh | Runt-SMMHC FRET
O=C(Cn1c(COc2ccccc2)nc2ccccc21)Nc1cc(Cl)cc(Cl)c1 | - | - | - | - | - | -
CCOC(=O)c1c(NC(=O)CCS(=O)(=O)c2ccccc2)sc2c1CCN(C(C)C)C2 | . | - | 127.0 | . | - | .
O=C(Nc1ccc(C2CCCCC2)cc1)C1CCN(c2ncccn2)CC1 | - | - | - | - | - | -
O=C(O)C1Sc2[nH]c(=O)sc2C2c3ccc(O)cc3OC(=O)C12 (stereo not given) | - | - | . | - | - | 87.4
CN(C)/C=C1/N=C(c2ccccc2)OC1=O | - | - | - | - | - | -
Cc1ccc[n+](-c2nc([O-])sc2C=O)c1 | - | - | . | - | 29 | -
